# Reference: ChEMBL document CHEMBL1131324 (J Med Chem, 1998)
# Tests used:
# [1] = biological target: T1, 5-hydroxytryptamine receptor 1B (Homo sapiens, UniProt P28222); assay: Binding affinity for human 5-hydroxytryptamine 1B receptor
# [2] = biological target: T1, 5-hydroxytryptamine receptor 1B; assay: Effect of compound on [35S]GTP-gamma-S, radioligand binding CHO cells expressing human 5-hydroxytryptamine 1B receptor; format: functional, cell-based
# [3] = biological target: 5-hydroxytryptamine receptor 1D (Homo sapiens, UniProt P28221); assay: Binding affinity for human 5-hydroxytryptamine 1D receptor
# [4] = biological target: 5-hydroxytryptamine receptor 2A (Homo sapiens, UniProt P28223); assay: Binding affinity for human 5-hydroxytryptamine 2A receptor
# Method in brief: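 Human cloned receptor expressed in HEK 293 cells; displacement of [³H]ketanserin in 50 mM Tris-HCl (pH 7.7 at 25 °C). Test compound over a concentration range, 30-45 min at 37 °C; filtration with ice-cold buffer wash, bound label by scintillation counting; pKi reported as mean (SEM, n) or individual values where n = 2.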
# [5] = biological target: 5-hydroxytryptamine receptor 1A (Homo sapiens, UniProt P08908); assay: Compound was tested for binding affinity against human 5-hydroxytryptamine 1A receptor
# Method in brief: (§1)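 Competition binding giving pKi. Human cloned 5-HT1A in HEK 293 cells vs [3H]-8-OH-DPAT; human 5-HT1E and 5-HT1F in CHO cells vs [3H]-5-HT. Radioligand with a concentration range of test compound, 30–45 min at 37 °C. Rapid filtration, ice-cold buffer wash, scintillation counting. Mean ± SEM, or individual values where n = 2.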
# [6] = biological target: 5-hydroxytryptamine receptor 1E (Homo sapiens, UniProt P28566); assay: Compound was tested for binding affinity against human 5-hydroxytryptamine 1E receptor; method in brief: as §1
# [7] = biological target: 5-hydroxytryptamine receptor 1F (Homo sapiens, UniProt P30939); assay: Compound was tested for binding affinity against human 5-hydroxytryptamine 1F receptor; method in brief: as §1
# [8] = biological target: 5-hydroxytryptamine receptor 2C (Homo sapiens, UniProt P28335); assay: Compound was tested for binding affinity against human 5-hydroxytryptamine 2C receptor
# Method in brief: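 Competition binding against human cloned 5-HT2C receptor expressed in HEK 293 cells. [3H]mesulergine was the radioligand. Incubation in 50 mM Tris-HCl (pH 7.7 at 25 °C) with a range of test concentrations for 30–45 min at 37 °C. Samples were rapidly filtered, washed with ice-cold buffer, and counted by scintillation. pKi is given as mean (SEM, n) or as individual values where n = 2.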
# [9] = biological target: Serotonin 4 (5-HT4) receptor (Sus scrofa, UniProt Q6Q253); assay: Compound was tested for binding affinity against piglet hippocampus 5-hydroxytryptamine 4 receptor; format: tissue-based
# Method in brief: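 pKi from displacement of [125I]SB-207710 in piglet hippocampus. Radioligand and a range of test concentrations incubated 30–45 min at 37 °C, then rapidly filtered, washed with ice-cold buffer and counted by scintillation.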
# [10] = biological target: Alpha-2A adrenergic receptor (Homo sapiens, UniProt P08913); assay: Compound was tested for binding affinity against human cloned Alpha-2A adrenergic receptor
# Method in brief: (§2)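 Radioligand competition run to literature procedures, giving pKi. Receptor preparation incubated with radioligand and a range of test concentrations for 30–45 min at 37 °C. Rapid filtration, ice-cold buffer wash, dried filters scintillation-counted. Mean ± SEM, or individual values where n = 2.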
# [11] = biological target: Alpha-1B adrenergic receptor (Rattus norvegicus, UniProt P15823); assay: Compound was tested for binding affinity against Alpha-1B adrenergic receptor (rat liver, [3H] prazosin); method in brief: as §2
# [12] = biological target: Beta-1 adrenergic receptor (Homo sapiens, UniProt P08588); assay: Compound was tested for binding affinity against human cloned Beta-1 adrenergic receptor; method in brief: as §2
# [13] = biological target: Alpha-1A adrenergic receptor (Rattus norvegicus, UniProt P43140); assay: Compound was tested for binding affinity against Alpha-1A adrenergic receptor (rat submaxillary gland); method in brief: as §2
# [14] = biological target: Alpha-2B adrenergic receptor (Mus musculus, UniProt P30545); assay: Compound was tested for binding affinity against Alpha-2B adrenergic receptor (NG 108-15 cells) using [3H]RX-821002) as radioligand; format: cell-based; method in brief: as §2
# D(3) dopamine receptor = D(3) dopamine receptor (Homo sapiens, UniProt P35462); assay: Compound was tested for binding affinity against human cloned Dopamine receptor D3
# Method in brief: (§3)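 Human D2 or D3 receptors expressed in CHO cells, displacement of [3H]spiperone, giving pKi. Incubated 30–45 min at 37 °C with a range of test concentrations. Filtered, washed with ice-cold buffer, bound label counted by scintillation.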
# D(2) dopamine receptor = D(2) dopamine receptor (Homo sapiens, UniProt P14416); assay: Compound was tested for binding affinity against human cloned Dopamine receptor D2; method in brief: as §3
# Cavia porcellus [15] = organism: Cavia porcellus; assay: Mean maximum temperature drop on SK & F 99101H (-2.23(0.13)) -induced Hypothermia at 8 hr postdose treatment(** p< 0.01 vs SK & F 99101H controls).; format: functional
# Method in brief: (§4)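 Male Dunkin-Hartley guinea pigs, n = 6/group. Compound given 5.0 mg/kg po, then SK&F 99101H 30 mg/kg ip at 2, 4, 8 or 24 h postdose; 8 and 24 h data come from a second independent experiment. Rectal temperature measured by probe 4–5 cm deep. Mean maximum temperature drop, also expressed as % of SK&F 99101H controls.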
# Cavia porcellus [16] = assay: Body temperature drop at 2.2 mg/kg po dosage in Guinea pig.; format: functional
# Cavia porcellus [17] = assay: Body temperature drop at 22 mg/kg po dosage in Guinea pig; format: functional
# Cavia porcellus [18] = assay: Body temperature drop at 4.6 mg/kg po dosage in Guinea pig.; format: functional
# Cavia porcellus [19] = organism: Cavia porcellus; assay: Compound was tested for % of SK & F 99101H controls on induced Hypothermia at 2 hr postdose.; format: functional; method in brief: as §4
# Cavia porcellus [20] = organism: Cavia porcellus; assay: Compound was tested for % of SK & F 99101H controls on induced Hypothermia at 24 hr postdose treatment.; format: functional; method in brief: as §4
# Cavia porcellus [21] = organism: Cavia porcellus; assay: (§5) Compound was tested for % of SK & F 99101H controls on induced Hypothermia at 4 h postdose treatment.; format: functional; method in brief: as §4
# Cavia porcellus [22] = organism: Cavia porcellus; assay: as §5; format: functional; method in brief: as §4; remark: listed apart in the source
# Cavia porcellus [23] = organism: Cavia porcellus; assay: Compound was tested for % of SK & F 99101H controls on induced Hypothermia at 8 hr postdose treatment.; format: functional; method in brief: as §4
# Cavia porcellus [24] = organism: Cavia porcellus; assay: Effect on SK & F 99101H (-2.60(1.37) -induced Hypothermia at 24 hr postdose treatment in guinea pig(** p< 0.01 vs SK & F 99101H controls).; format: functional; method in brief: as §4
# Cavia porcellus [25] = organism: Cavia porcellus; assay: Mean maximum temperature drop on SK & F 99101H (-1.22(0.27)) -induced Hypothermia at 8 hr postdose treatment(* p< 0.05 vs SK & F 99101H controls).; format: functional; method in brief: as §4
# Cavia porcellus [26] = organism: Cavia porcellus; assay: Mean maximum temperature drop on SK & F 99101H (-1.73(0.17)) -induced Hypothermia at 4 hr postdose treatment(** p< 0.01 vs SK & F 99101H controls).; format: functional; method in brief: as §4
# Cavia porcellus [27] = organism: Cavia porcellus; assay: Body temperature drop at SK & F 99101H positive control dose (* p< 0.01 vs vehicle/vehicle controls) in Guinea pig.; format: functional
# Histamine H2 receptor = Histamine H2 receptor (Cavia porcellus, UniProt P47747); assay: Compound was tested for binding affinity towards Histamine H2 receptor; method in brief: as §2
# Histamine H1 receptor = Histamine H1 receptor (Cavia porcellus, UniProt P31389); assay: Compound was tested for binding affinity against Histamine H1 receptor.; method in brief: as §2
# [28] = biological target: Muscarinic acetylcholine receptor M2 (Homo sapiens, UniProt P08172); assay: Compound was tested for binding affinity against human cloned Muscarinic acetylcholine receptor M2; method in brief: as §2
# [29] = biological target: Muscarinic acetylcholine receptor M1 (Homo sapiens, UniProt P11229); assay: Compound was tested for binding affinity against human cloned Muscarinic acetylcholine receptor M1; method in brief: as §2
# [30] = biological target: Beta-2 adrenergic receptor (Homo sapiens, UniProt P07550); assay: Compound was tested for binding affinity against human cloned Beta-2 adrenergic receptor; method in brief: as §2
# Cavia porcellus [31] = organism: Cavia porcellus; assay: Mean maximum temperature drop on SK & F 99101H (-1.72(0.09)) -induced Hypothermia at 2 hr postdose treatment(**p< 0.01 vs SK & F 99101H controls).; format: functional; method in brief: as §4
# Cavia porcellus [32] = assay: Body temperature drop at 10 mg/kg po dosage in Guinea pig.; format: functional
# [33] = biological target: T2, Serotonin 1 receptors; 5-HT1B & 5-HT1D (Homo sapiens) (UniProt P28222+P28221); conditions: Cavia porcellus
# [34] = biological target: T2, Serotonin 1 receptors; 5-HT1B & 5-HT1D (Homo sapiens); conditions: Cavia porcellus; remark: listed apart in the source
# [35] = biological target: T2, Serotonin 1 receptors; 5-HT1B & 5-HT1D (Homo sapiens); conditions: Cavia porcellus; remark: listed apart in the source
# [36] = biological target: T2, Serotonin 1 receptors; 5-HT1B & 5-HT1D (Homo sapiens); conditions: Cavia porcellus; remark: listed apart in the source
# [37] = biological target: T2, Serotonin 1 receptors; 5-HT1B & 5-HT1D (Homo sapiens); conditions: Cavia porcellus; remark: listed apart in the source
# [38] = biological target: T2, Serotonin 1 receptors; 5-HT1B & 5-HT1D (Homo sapiens); conditions: Cavia porcellus; remark: listed apart in the source
# [39] = biological target: T2, Serotonin 1 receptors; 5-HT1B & 5-HT1D (Homo sapiens); conditions: Cavia porcellus; 0.3 mg/kg
# [40] = biological target: T2, Serotonin 1 receptors; 5-HT1B & 5-HT1D (Homo sapiens); conditions: Cavia porcellus; 1.0 mg/kg
# [41] = biological target: T2, Serotonin 1 receptors; 5-HT1B & 5-HT1D (Homo sapiens); conditions: Cavia porcellus; 10.0 mg/kg
# [42] = biological target: T2, Serotonin 1 receptors; 5-HT1B & 5-HT1D (Homo sapiens); conditions: Cavia porcellus; 3.0 mg/kg
# 5-hydroxytryptamine receptor 2A, sequence (P28223 whole entry): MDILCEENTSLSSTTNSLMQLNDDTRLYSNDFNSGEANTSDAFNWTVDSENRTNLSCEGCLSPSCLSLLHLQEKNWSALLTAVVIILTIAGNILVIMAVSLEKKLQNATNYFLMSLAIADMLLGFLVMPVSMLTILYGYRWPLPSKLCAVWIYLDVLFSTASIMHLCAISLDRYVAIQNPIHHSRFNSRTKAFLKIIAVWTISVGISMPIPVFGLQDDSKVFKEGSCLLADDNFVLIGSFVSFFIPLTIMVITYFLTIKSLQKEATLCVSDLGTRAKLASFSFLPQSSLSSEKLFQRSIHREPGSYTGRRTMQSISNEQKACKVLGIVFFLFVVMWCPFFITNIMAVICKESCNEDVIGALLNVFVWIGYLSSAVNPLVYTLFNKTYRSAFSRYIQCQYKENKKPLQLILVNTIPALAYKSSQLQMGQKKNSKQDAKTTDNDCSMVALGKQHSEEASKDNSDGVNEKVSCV
# 5-hydroxytryptamine receptor 1D, sequence (P28221 whole entry): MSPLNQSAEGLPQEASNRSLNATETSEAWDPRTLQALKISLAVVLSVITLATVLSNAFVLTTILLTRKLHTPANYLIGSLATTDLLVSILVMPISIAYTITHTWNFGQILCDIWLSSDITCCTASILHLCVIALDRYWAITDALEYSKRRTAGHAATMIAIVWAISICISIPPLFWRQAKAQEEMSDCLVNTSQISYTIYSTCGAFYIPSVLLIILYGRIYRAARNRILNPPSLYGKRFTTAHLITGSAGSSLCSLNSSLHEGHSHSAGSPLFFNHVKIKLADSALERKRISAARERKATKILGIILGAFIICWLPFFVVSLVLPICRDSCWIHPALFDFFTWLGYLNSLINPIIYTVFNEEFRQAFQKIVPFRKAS
# T1 sequence (P28222 whole entry): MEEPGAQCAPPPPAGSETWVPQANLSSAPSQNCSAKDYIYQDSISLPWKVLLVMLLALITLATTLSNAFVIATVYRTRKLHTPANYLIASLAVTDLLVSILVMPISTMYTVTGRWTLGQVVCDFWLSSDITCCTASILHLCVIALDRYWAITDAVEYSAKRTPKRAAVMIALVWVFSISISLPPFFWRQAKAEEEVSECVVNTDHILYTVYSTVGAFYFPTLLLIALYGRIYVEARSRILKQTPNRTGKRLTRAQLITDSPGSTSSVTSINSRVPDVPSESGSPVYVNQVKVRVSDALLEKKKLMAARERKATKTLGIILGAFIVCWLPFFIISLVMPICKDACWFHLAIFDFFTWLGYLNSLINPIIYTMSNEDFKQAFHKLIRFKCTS
# 5-hydroxytryptamine receptor 1A, sequence (P08908 whole entry): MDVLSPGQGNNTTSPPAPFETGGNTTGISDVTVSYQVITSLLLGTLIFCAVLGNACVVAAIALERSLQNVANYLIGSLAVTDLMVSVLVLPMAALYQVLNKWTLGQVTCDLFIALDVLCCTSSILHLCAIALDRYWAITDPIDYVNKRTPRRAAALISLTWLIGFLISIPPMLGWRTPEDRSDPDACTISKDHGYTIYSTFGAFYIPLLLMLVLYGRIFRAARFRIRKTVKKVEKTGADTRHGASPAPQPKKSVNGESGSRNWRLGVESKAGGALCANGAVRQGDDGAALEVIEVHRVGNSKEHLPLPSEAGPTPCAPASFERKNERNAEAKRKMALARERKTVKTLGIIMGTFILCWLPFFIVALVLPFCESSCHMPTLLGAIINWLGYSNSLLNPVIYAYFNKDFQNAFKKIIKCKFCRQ
# Muscarinic acetylcholine receptor M2, sequence (P08172 whole entry): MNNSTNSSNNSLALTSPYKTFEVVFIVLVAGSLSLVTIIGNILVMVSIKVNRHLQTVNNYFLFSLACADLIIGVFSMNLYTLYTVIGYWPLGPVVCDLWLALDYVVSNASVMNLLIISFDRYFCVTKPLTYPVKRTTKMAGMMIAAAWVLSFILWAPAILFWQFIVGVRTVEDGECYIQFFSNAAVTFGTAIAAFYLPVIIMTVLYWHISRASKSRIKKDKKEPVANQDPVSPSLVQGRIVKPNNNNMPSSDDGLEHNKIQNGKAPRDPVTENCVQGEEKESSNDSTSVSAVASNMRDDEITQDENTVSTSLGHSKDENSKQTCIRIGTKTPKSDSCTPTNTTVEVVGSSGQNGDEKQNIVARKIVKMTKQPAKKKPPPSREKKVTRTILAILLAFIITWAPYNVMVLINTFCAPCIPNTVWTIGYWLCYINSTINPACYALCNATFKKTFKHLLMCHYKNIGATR
# Beta-2 adrenergic receptor, sequence (P07550 whole entry): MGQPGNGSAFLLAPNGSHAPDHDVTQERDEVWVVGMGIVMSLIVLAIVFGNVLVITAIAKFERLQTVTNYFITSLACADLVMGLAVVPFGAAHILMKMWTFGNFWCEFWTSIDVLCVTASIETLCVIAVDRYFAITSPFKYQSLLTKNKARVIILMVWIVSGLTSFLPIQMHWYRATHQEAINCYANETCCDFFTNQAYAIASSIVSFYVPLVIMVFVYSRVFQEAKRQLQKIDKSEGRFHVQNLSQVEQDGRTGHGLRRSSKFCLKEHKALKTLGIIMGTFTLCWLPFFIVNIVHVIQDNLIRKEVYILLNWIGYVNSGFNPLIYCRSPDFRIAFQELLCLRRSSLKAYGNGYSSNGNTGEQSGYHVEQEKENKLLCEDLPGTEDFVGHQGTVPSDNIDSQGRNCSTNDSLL
# Alpha-2A adrenergic receptor, sequence (P08913 whole entry): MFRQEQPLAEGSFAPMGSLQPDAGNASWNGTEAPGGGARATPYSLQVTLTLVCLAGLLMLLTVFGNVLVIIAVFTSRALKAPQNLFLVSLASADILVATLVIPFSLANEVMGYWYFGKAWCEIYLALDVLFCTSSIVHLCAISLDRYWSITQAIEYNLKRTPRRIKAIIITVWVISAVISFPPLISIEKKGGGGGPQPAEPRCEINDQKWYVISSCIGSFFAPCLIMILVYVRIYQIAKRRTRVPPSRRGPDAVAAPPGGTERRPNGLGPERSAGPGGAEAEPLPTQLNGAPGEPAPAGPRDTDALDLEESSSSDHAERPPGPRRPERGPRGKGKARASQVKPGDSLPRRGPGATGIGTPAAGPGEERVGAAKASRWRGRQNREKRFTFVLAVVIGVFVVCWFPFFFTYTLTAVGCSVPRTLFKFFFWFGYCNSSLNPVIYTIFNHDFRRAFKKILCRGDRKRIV
# 5-hydroxytryptamine receptor 1F, sequence (P30939 whole entry): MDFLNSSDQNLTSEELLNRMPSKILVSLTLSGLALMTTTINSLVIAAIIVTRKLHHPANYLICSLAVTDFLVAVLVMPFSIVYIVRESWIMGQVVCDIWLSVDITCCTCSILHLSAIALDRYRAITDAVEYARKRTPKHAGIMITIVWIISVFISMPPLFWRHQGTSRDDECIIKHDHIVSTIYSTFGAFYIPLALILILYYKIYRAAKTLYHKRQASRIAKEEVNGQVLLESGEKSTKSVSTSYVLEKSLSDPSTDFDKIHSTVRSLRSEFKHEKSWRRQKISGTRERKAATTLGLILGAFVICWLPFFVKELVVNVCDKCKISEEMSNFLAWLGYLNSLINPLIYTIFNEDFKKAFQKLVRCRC
# Alpha-2B adrenergic receptor, sequence (P30545 whole entry): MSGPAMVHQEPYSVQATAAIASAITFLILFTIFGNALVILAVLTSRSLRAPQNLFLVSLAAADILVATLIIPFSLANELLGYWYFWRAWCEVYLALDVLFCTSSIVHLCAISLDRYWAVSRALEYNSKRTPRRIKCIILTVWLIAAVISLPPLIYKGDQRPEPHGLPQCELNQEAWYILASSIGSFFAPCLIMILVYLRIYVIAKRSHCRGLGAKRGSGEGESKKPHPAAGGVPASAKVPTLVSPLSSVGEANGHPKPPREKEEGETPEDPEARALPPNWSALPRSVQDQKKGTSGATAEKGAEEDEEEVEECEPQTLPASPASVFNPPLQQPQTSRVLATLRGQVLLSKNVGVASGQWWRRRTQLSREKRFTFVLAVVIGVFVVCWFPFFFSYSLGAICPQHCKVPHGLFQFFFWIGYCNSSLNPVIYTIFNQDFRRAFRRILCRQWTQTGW
# Histamine H2 receptor, sequence (P47747 whole entry): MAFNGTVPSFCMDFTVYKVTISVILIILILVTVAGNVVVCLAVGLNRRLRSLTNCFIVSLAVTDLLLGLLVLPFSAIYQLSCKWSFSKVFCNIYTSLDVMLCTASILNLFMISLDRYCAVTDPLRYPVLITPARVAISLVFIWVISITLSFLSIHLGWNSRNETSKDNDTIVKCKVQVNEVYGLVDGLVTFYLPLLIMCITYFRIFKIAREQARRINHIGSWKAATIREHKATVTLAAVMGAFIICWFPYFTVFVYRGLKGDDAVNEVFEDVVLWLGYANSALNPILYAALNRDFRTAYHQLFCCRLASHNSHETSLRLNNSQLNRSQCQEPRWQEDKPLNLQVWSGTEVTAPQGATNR
# D(3) dopamine receptor, sequence (P35462 whole entry): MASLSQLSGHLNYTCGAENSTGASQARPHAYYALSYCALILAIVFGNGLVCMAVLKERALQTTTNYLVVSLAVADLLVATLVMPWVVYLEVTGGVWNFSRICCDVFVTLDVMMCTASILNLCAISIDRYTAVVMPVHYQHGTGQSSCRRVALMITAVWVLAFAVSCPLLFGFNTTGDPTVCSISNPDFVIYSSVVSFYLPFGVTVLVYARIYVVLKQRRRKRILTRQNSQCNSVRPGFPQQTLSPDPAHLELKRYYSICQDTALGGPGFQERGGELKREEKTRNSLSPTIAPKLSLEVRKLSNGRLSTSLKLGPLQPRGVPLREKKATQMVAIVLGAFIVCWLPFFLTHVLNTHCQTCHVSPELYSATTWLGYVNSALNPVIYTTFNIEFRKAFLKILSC
# 5-hydroxytryptamine receptor 1E, sequence (P28566 whole entry): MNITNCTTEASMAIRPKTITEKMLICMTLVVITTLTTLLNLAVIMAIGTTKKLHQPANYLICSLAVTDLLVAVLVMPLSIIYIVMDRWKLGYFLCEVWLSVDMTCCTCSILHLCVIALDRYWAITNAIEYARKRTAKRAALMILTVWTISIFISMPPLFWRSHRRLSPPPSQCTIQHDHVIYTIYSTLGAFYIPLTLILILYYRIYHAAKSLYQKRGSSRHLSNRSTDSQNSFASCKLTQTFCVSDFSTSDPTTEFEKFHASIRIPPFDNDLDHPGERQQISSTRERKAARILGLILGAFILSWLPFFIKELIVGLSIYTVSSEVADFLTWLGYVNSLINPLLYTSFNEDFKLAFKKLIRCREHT
structure (smiles),measurement,setting,value
Cc1nc(-c2ccc(-c3ccc(C(=O)Nc4cc5c(c(OCCN(C)C)c4)OCC5)cc3)c(C)c2)no1,Ki,[1],0.00158 µM
same,[35S]GTPγS binding stimulation,[2],207%
same,Ki,[3],0.0251 µM
same,Ki,[4],0.0501 µM
Cc1nc(-c2ccc(-c3ccc(C(=O)Nc4ccc5c(c4)C4(CCN(C)CC4)CO5)cc3)c(C)c2)no1,Ki,[1],0.0316 µM
same,[35S]GTPγS binding stimulation,[2],-64%
same,Ki,[3],2 µM
same,Ki,[4],1 µM
COc1cc2c(cc1OCCN(C)C)N(C(=O)c1ccc(-c3ccc(-c4noc(C)n4)cc3C)cc1)CC2,Ki,[1],0.000501 µM
same,Ki,[3],0.00501 µM
same,Ki,[4],0.316 µM
COc1ccc(NC(=O)c2ccc(-c3ccc(-c4noc(C)n4)cc3C)cc2)cc1NCCN(C)C,Ki,[1],0.00251 µM
same,[35S]GTPγS binding stimulation,[2],108%
same,Ki,[3],0.0398 µM
same,Ki,[4],0.00501 µM
Cc1cc(C(=O)Nc2cccc(N3CCN(C)CC3)c2)ccc1Br,Ki,[1],0.126 µM
same,Ki,[3],0.2 µM
same,Ki,[4],0.316 µM
Cc1nc(-c2ccc(-c3ccc(C(=O)N4CCc5cc6c(cc54)C4(CCN(C)CC4)CO6)cc3)c(C)c2)no1 [SB-224289],Ki,[5],> 3.16 µM
same,Simulation,[2],-62%
same,Ki,[6],> 10 µM
same,Ki,[4],1.58 µM
same,Ki,[7],> 10 µM
same,Ki,[8],0.631 µM
same,Ki,[9],> 1 µM
same,Ki,[10],> 1 µM
same,Ki,[11],> 1 µM
same,Ki,[12],> 1 µM
same,Ki,[13],> 1 µM
same,Ki,[14],> 1 µM
same,Ki,D(3) dopamine receptor,> 1 µM
same,Ki,D(2) dopamine receptor,> 1 µM
same,Body temp drop,Cavia porcellus [15],-1.1 °C
same,Body temperature drop,Cavia porcellus [16],-0.23 °C
same,Body temperature drop,Cavia porcellus [17],-0.03 °C
same,Body temperature drop,Cavia porcellus [18],-0.05 °C
same,Control,Cavia porcellus [19],22%
same,Control,Cavia porcellus [20],50%
same,Control,Cavia porcellus [21],15%
same,Control,Cavia porcellus [22],43%
same,Control,Cavia porcellus [23],48%
same,Body temp drop,Cavia porcellus [24],-1.31 °C
same,Body temp drop,Cavia porcellus [25],-0.53 °C
same,Body temp drop,Cavia porcellus [26],-0.27 °C
same,Mean maximumtemp drop,Cavia porcellus [27],-2 °C
same,Ki,Histamine H2 receptor,> 1 µM
same,Ki,Histamine H1 receptor,> 1 µM
same,Ki,[28],> 1 µM
same,Ki,[29],> 1 µM
same,Ki,[30],> 1 µM
same,Body temp drop,Cavia porcellus [31],-0.38 °C
same,Body temperature drop,Cavia porcellus [32],-0.03 °C
same,Degrees Centigrade,[33],-1.77 °C
same,Degrees Centigrade,[34],-1.63 °C
same,Degrees Centigrade,[35],-1 °C
same,Body temperature drop,[36],-1.92 °C
same,Body temperature drop,[37],-0.12 °C
same,Body temp drop,[38],-0.67 °C
same,Control,[39],93%
same,Control,[40],85%
same,Control,[41],35%
same,Control,[42],52%
